Assay results as given in publication PMC9827036 (Current Research in Pharmacology and Drug Discovery, 2022).
Like-named read-outs stand apart in the source and are kept apart here.

Experiments:
FAK [1] = biological target: T1, FAK (Homo sapiens, UniProt Q05397); experiment: Western blot of FAK-Tyr-397 phosphorylation in suspended Caco-2 cells; format: cell-based
Outline: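 Caco-2 cells held in suspension on plates pre-coated with 1% heat-inactivated BSA to avoid adhesion-driven FAK activation. Treated with compound (100 pM–1000 nM) or H2O for 1 h at 37 °C, then lysed. Lysates resolved by 10% SDS-PAGE on nitrocellulose, probed for pTyr-397 FAK with total FAK as loading control. Read-out: pTyr-397/FAK fold change; n = 4–8.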

Caco-2 cells = details: in vitro; ref Wang et al., 2019b; cited from earlier work
FAK [2] = biological target: T1, FAK; details: 10 nM, suspended Caco-2 cells; ref Wang et al., 2019b; cited from earlier work

T1 sequence (Q05397 whole entry): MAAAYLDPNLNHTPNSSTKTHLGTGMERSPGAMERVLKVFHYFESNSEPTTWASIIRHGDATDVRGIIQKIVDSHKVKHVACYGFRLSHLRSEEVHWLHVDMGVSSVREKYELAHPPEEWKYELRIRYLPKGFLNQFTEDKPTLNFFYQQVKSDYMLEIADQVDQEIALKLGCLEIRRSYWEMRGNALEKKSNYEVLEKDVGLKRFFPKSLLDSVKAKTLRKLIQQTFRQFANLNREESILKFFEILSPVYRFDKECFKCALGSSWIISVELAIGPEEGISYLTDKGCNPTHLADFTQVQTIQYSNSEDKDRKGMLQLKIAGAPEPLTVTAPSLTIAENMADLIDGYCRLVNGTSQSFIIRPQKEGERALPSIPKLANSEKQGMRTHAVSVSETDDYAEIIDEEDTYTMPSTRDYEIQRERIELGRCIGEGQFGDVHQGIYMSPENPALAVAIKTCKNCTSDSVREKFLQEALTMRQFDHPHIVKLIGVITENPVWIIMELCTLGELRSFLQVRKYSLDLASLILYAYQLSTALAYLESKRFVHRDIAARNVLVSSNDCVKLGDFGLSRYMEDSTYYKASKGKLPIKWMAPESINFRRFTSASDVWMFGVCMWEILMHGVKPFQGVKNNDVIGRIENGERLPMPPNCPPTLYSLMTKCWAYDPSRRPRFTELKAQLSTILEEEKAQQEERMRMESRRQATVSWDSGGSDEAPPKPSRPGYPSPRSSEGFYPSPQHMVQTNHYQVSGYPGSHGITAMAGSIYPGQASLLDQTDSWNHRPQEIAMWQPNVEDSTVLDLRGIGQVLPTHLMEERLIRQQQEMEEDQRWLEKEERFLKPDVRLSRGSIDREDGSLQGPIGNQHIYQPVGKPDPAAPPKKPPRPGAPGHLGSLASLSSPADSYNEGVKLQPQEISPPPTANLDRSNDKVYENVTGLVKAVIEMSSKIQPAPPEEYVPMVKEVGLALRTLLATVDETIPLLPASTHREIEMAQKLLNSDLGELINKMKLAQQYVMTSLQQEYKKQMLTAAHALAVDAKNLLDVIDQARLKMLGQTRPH

| FAK activation (FAK [1]; 10–1000 nM) | FAK activation (positive control) (FAK [1]; 100 nM, Caco-2 cells) | Structure (SMILES) | lowest concentration stimulating Caco-2 cell monolayer wound closure (Caco-2 cells) | FAK activation (FAK [2]) |
| --- | --- | --- | --- | --- |
| did not activate FAK |  | CN(C)C(CNC(=O)Nc1cc(C(F)(F)F)ccc1N1CCOCC1)c1ccncc1 (stereo not shown) [M64, 1-(2-(dimethylamino)-2-(pyridin-4-yl)ethyl)-3-(2-morpholino-5-(trifluoromethyl)phenyl)urea] |  |  |
|  | activates FAK | COc1ccc(C2CCCN2C(=O)Nc2cc(C(F)(F)F)ccc2N2CCOCC2)cc1 (stereo not shown) [ZN40099027] | 10 nM | 14.8% |
